# Legend:
# Candida albicans [1] = assay: Activity at Candida albicans 3107 1,3-beta-D-glucan synthase subunit FKS1p
# How it was run: (§1)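 Glucan synthase from cells grown at 37°C with vigorous shaking to early stationary phase in YPD. Membrane enzyme enriched by product entrapment. Serial echinocandin dilutions; ANF controls held 1% DMSO. Reaction started by adding enzyme, run 60 min at 25°C in a filtration polymerization assay, stopped on ice. IC50 from a variable-slope sigmoidal fit; means of three repetitions on separate days.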
# Candida albicans [2] = assay: Antimicrobial activity against Candida albicans 36082 by M27-A3 method in presence of 50% human serum; type: functional
# How it was run: (§2)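 Broth microdilution per CLSI M27-A3 in RPMI 1640, done in triplicate on three separate days. Each strain was tested with and without 50% human serum. C. krusei ATCC 6258 and C. parapsilosis ATCC 22019 served as QC strains. Arithmetic means are reported, and geometric means were used for comparison.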
# [3] = Inhibition of Candida albicans SC5314 1,3-beta-D-glucan synthase subunit FKS1p
# How it was run: (§3)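 Enzyme is product-entrapped 1,3-β-D-glucan synthase, enriched from membranes of each strain grown at 37°C with shaking in YPD broth to early stationary phase. Filtration polymerization assay uses [3H]UDPG, started by adding enzyme and run 60 min at 25°C. Echinocandins are added as serial dilutions, with 1% DMSO controls for anidulafungin. IC50 is from a variable-slope sigmoidal fit; values are triplicate arithmetic means.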
# Candida albicans [4] = assay: Antimicrobial activity against Candida albicans 194 harboring FKS1 C1934T/G4082R mutant gene and FKS1 hotspot1 S645F mutant gene and FKS1 hotspot2 R1361R/H mutant gene by M27-A3 method; type: functional; how it was run: as §2
# Candida albicans [5] = assay: Activity at Candida albicans 121 1,3-beta-D-glucan synthase subunit FKS1p G4082A mutant
# How it was run: (§4)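 Product-entrapped 1,3-β-D-glucan synthase from cells grown in YPD at 37°C to early stationary phase. Wells held 50 mM HEPES pH 7.5, 10% glycerol, 1.5 mg/ml BSA, 25 mM KF, 1 mM EDTA, 25 μM GTP-γ-S, 1 μg enzyme and [3H]UDPG (0.015–2 mM). Reactions ran 60 min at 25°C. Vmax and Km came from Lineweaver-Burke plots, in triplicate.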
# Candida albicans [6] = assay: Antimicrobial activity against Candida albicans 1002 by M27-A3 method; type: functional
# How it was run: (§5)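 Broth microdilution per CLSI M27-A3 in RPMI 1640, with and without 50% human serum, in triplicate. C. krusei ATCC 6258 and C. parapsilosis ATCC 22019 served as quality-control strains. MIC reported as arithmetic mean of three repetitions on separate days.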
# Candida albicans [7] = assay: Antimicrobial activity against Candida albicans A15 harboring FKS1 T1933Y mutant gene and FKS1 hotspot1 S645S/P mutant gene by M27-A3 method; type: functional; how it was run: as §2
# Candida albicans [8] = assay: Antimicrobial activity against Candida albicans 5415 harboring FKS1 T1933C mutant gene and FKS1 hotspot1 S645P mutant gene by M27-A3 method; type: functional; how it was run: as §2
# Candida albicans [9] = assay: Antimicrobial activity against Candida albicans 3107 by M27-A3 method; type: functional; how it was run: as §2
# [10] = Inhibition of Candida albicans 90 1,3-beta-D-glucan synthase subunit FKS1p G4082R mutant; how it was run: as §3
# Candida albicans [11] = assay: Antimicrobial activity against Candida albicans 2762 harboring FKS1 T1922C mutant gene and FKS1 hotspot1 F641S mutant gene by M27-A3 method; type: functional; how it was run: as §2
# Candida albicans [12] = assay: Antimicrobial activity against Candida albicans 121 harboring FKS1 G4082A mutant gene and FKS1 hotspot2 R1361H mutant gene by M27-A3 method; type: functional; how it was run: as §2
# Candida albicans [13] = assay: Activity at Candida albicans 119 1,3-beta-D-glucan synthase subunit FKS1p T1921C mutant; how it was run: as §4
# Candida albicans [14] = assay: Antimicrobial activity against Candida albicans 122 harboring FKS1 C1946A mutant gene and FKS1 hotspot1 P649H mutant gene by M27-A3 method; type: functional; how it was run: as §2
# Candida albicans [15] = assay: Antimicrobial activity against Candida albicans 85 harboring FKS1 C1934T mutant gene and FKS1 hotspot1 S645F mutant gene by M27-A3 method; type: functional; how it was run: as §2
# Candida albicans [16] = assay: Antimicrobial activity against Candida albicans 149 harboring FKS1 G1942T mutant gene and FKS1 hotspot1 D648Y mutant gene by M27-A3 method; type: functional; how it was run: as §2
# Candida albicans [17] = assay: Activity at Candida albicans 122 1,3-beta-D-glucan synthase subunit FKS1p C1946A mutant; how it was run: as §4
# [18] = Inhibition of Candida albicans 3795 1,3-beta-D-glucan synthase subunit FKS1p; how it was run: as §3
# [19] = Inhibition of Candida albicans 85 1,3-beta-D-glucan synthase subunit FKS1p C1934T mutant; how it was run: as §3
# Candida albicans [20] = assay: Activity at Candida albicans 90 1,3-beta-D-glucan synthase subunit FKS1p G4082R mutant; how it was run: as §4
# Candida albicans [21] = assay: Antimicrobial activity against Candida albicans 36082 by M27-A3 method; type: functional; how it was run: as §5
# [22] = Inhibition of Candida albicans 89 1,3-beta-D-glucan synthase subunit FKS1p C1934A mutant; how it was run: as §3
# Candida albicans [23] = assay: Antimicrobial activity against Candida albicans 3795 by M27-A3 method; type: functional; how it was run: as §5
# Candida albicans [24] = assay: Antimicrobial activity against Candida albicans 149 harboring FKS1 G1942T mutant gene and FKS1 hotspot1 D648Y mutant gene by M27-A3 method in presence of 50% human serum; type: functional; how it was run: as §2
# [25] = Inhibition of Candida albicans 205 1,3-beta-D-glucan synthase subunit FKS1p T1933C mutant; how it was run: as §3
# Candida albicans [26] = assay: Antimicrobial activity against Candida albicans 2762 harboring FKS1 T1922C mutant gene and FKS1 hotspot1 F641S mutant gene by M27-A3 method in presence of 50% human serum; type: functional; how it was run: as §2
# Candida albicans [27] = assay: Antimicrobial activity against Candida albicans A15-10 harboring FKS1 T1933C mutant gene and FKS1 hotspot1 S645P mutant by M27-A3 method in presence of 50% human serum; type: functional; how it was run: as §2
# [28] = Inhibition of Candida albicans 119 1,3-beta-D-glucan synthase subunit FKS1p T1921C mutant
# How it was run: (§6)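 Product-entrapped glucan synthase from YPD-grown cells (37°C, early stationary phase) in a filtration polymerization assay with [3H]UDPG. Echinocandin serial dilutions were added, with 1% DMSO in controls for anidulafungin. Reactions were started with enzyme, run 60 min at 25°C and stopped on ice. IC50 came from a variable-slope sigmoidal fit, in triplicate.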
# Candida albicans [29] = assay: Activity at Candida albicans 85 1,3-beta-D-glucan synthase subunit FKS1p C1934T mutant; how it was run: as §4
# Candida albicans [30] = assay: Activity at Candida albicans 90028 1,3-beta-D-glucan synthase subunit FKS1p; how it was run: as §1
# [31] = Inhibition of Candida albicans 1002 1,3-beta-D-glucan synthase subunit FKS1p; how it was run: as §6
# Candida albicans [32] = assay: Antimicrobial activity against Candida albicans 177 harboring FKS1 T1922C mutant gene and FKS1 hotspot1 F641S mutant gene by M27-A3 method; type: functional; how it was run: as §2
structure (smiles),measurement,setting,value
CC[C@H](C)C[C@H](C)CCCCCCCCC(=O)N[C@H]1C[C@@H](O)[C@@H](NCCN)NC(=O)[C@@H]2[C@@H](O)CCN2C(=O)[C@H]([C@H](O)CCN)NC(=O)[C@H]([C@H](O)[C@@H](O)c2ccc(O)cc2)NC(=O)[C@@H]2C[C@@H](O)CN2C(=O)[C@H]([C@@H](C)O)NC1=O [CASPOFUNGIN],Km,Candida albicans [1],102 µM
same,Vmax,Candida albicans [1],6.04 nmol/min
same,MIC,Candida albicans [2],0.25 µg/mL
same,Ki,[3],0.00297 µg/mL
same,MIC,Candida albicans [4],4 µg/mL
same,Km,Candida albicans [5],129 µM
same,Vmax,Candida albicans [5],4.41 nmol/min
same,MIC,Candida albicans [6],0.33 µg/mL
same,MIC,Candida albicans [7],4 µg/mL
same,MIC,Candida albicans [8],8 µg/mL
same,MIC,Candida albicans [9],0.25 µg/mL
same,IC50,[10],0.02043 µg/mL
same,Ki,[10],0.14815 µg/mL
same,MIC,Candida albicans [11],3.33 µg/mL
same,MIC,Candida albicans [12],2 µg/mL
same,Km,Candida albicans [13],54 µM
same,Vmax,Candida albicans [13],2.54 nmol/min
same,MIC,Candida albicans [14],4 µg/mL
same,MIC,Candida albicans [15],4 µg/mL
same,MIC,Candida albicans [16],2.67 µg/mL
same,Km,Candida albicans [17],152 µM
same,Vmax,Candida albicans [17],1.95 nmol/min
same,IC50,[18],0.00144 µg/mL
same,Ki,[18],0.00467 µg/mL
same,IC50,[19],0.4591 µg/mL
same,Ki,[19],0.51933 µg/mL
same,Km,Candida albicans [20],31 µM
same,Vmax,Candida albicans [20],2.36 nmol/min
same,MIC,Candida albicans [21],0.21 µg/mL
same,IC50,[22],2.075 µg/mL
same,Ki,[22],0.86 µg/mL
same,MIC,Candida albicans [23],0.33 µg/mL
same,MIC,Candida albicans [24],4 µg/mL
same,IC50,[25],0.2454 µg/mL
same,Ki,[25],1.48 µg/mL
same,MIC,Candida albicans [26],8 µg/mL
same,MIC,Candida albicans [27],16 µg/mL
same,IC50,[28],0.01003 µg/mL
same,Ki,[28],0.00492 µg/mL
same,Km,Candida albicans [29],25 µM
same,Vmax,Candida albicans [29],1.83 nmol/min
same,Km,Candida albicans [30],67 µM
same,Vmax,Candida albicans [30],4.71 nmol/min
same,IC50,[31],0.00175 µg/mL
same,Ki,[31],0.00626 µg/mL
same,MIC,Candida albicans [32],4 µg/mL
